The record followed here is ChEMBL document CHEMBL6092210, “Synthesis, in vitro and in vivo biological evaluation of novel dual compounds targeting both acetylcholinesterase and serotonergic 5-HT4 receptors with potential interest in the treatment of Alzheimer's disease” (Eur J Med Chem, 2024).

Converted amounts (≈) assume the structure as drawn.

Data set [1] deals with T1, 5-hydroxytryptamine receptor 4 (Homo sapiens, UniProt Q13639). Put plainly: Partial agonist activity at human recombinant 5HT4 receptor at 1 x 10^-8M incubated for 60 mins. The data set is classed as functional.
Data set [2] deals with Cholinesterase (Equus caballus, UniProt P81908). In words: Inhibition of equine serum BuChE using Acetyl and butyrylthiocholine iodide as substrate preincubated for 5 mins followed by substrate addition and measured every min for 10 mins by Ellman's method. A general note: DTNB colorimetry detects thiols as they appear.
For data set [3], the target named is T1, 5-hydroxytryptamine receptor 4. In words: Partial agonist activity at human recombinant 5HT4 receptor expressed in […] cells assessed as cAMP accumulation in presence of serotonin by HTRF analysis. Format: functional, cell-based. In outline:
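COS-7 cells grown in DMEM with 10 % dialyzed FCS and transiently transfected with HA-tagged h5-HT4R, then plated at 16,000 cells/well. At 24 h, cells were exposed for 10 min at 37 °C to 5-HT4 ligands in HEPES-buffered saline containing 0.1 % BSA and 0.1 mM RO-20-1724. Cells were lysed with 0.1 % Triton X-100 and cAMP measured by HTRF.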
For orientation: Cyclic AMP is a second messenger, typically raised through Gs and lowered through Gi signalling.

Data set [4] can be described thus: Intrinsic solubility of the compound at pH 12 by classical shake-flask method. Format: physicochemical. To be noted: buffer. In outline: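 Shake-flask method: 1 mg compound in 4 mL pH 12 phosphate buffer with KCl, n = 3. Sonicated, shaken at room temperature for 48 h, centrifuged. Supernatant mixed 1:1 with acetonitrile/DMSO (99:1) and quantified by UV at 326 nm against a four-point calibration curve.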

Data set [5] is described as follows: Thermodynamic solubility of compound at pH 7.4 by classical shake-flask method. Format: physicochemical. The note with it: buffer, read-out: Therm_solubility. In outline: (§1)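 Shake-flask thermodynamic solubility (OECD 105, miniaturized). 1 mg of solid added to 4 mL of water or potassium phosphate buffer at pH 7.4 or 12 (n = 3), sonicated and shaken horizontally at room temperature for 48 h. After centrifugation, supernatant was mixed 1:1 with acetonitrile/DMSO and quantified by UV at 326 nm against a four-point calibration curve.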

Data set [6] is described as follows: Thermodynamic solubility of compound by classical shake-flask method. The data set is classed as physicochemical. To be noted: read-out: Therm_solubility. In outline:
as §1

The target of data set [7] is T2, P-glycoprotein (ABCB1) (Homo sapiens, UniProt P08183). Put plainly: Inhibition of P-glycoprotein mediated Rhodamine-123 efflux in human NCI/ADR-RES cells assessed as increase in intracellular fluorescence at 10 uM incubated for 24 hrs relative to control. Format: cell-based. To be noted: probe Rhodamine-123. In outline:
(§2)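 NCI/ADR-RES cells in RPMI with 10 % FCS, seeded 24 h before the assay. […] Washed three times, lysed in Tris/SDS, fluorescence read (ex 507/em 528 nm). Cyclosporin A as positive control.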

The target of data set [8] is T2, P-glycoprotein (ABCB1). In words: Inhibition of P-glycoprotein mediated Rhodamine-123 efflux in human NCI/ADR-RES cells assessed as increase in intracellular fluorescence at 1 uM incubated for 24 hrs relative to control. Format: cell-based. To be noted: probe Rhodamine-123. In outline: as §2
The nature of data set [9]: Cytotoxicity against human MRC5 cells assessed as growth inhibition at 10 uM incubated for 72 hrs by MTS assay relative to control. Format: toxicity, cell-based. To be noted: read-out: Activity. In outline: (§3)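 MRC5-SV2 cells in D-MEM with 10 % FCS, treated 24 h after plating with compound from DMSO stock (DMSO 1 % final). After 72 h, MTS added for 3 h at 37 °C and absorbance read at 490 nm. Growth inhibition = (1 − OD treated/OD control) × 100, triplicate experiments.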
For orientation: Tetrazolium dyes change colour on reduction, which living cells bring about.

Data set [10] can be described thus: Cytotoxicity against human MRC5 cells assessed as growth inhibition at 1 uM incubated for 72 hrs by MTS assay relative to control. The data set is classed as toxicity, cell-based. To be noted: read-out: Activity. In outline:
as §3

Data set [11] is described as follows: Mutagenicity in Salmonella typhimurium TA97a by Ames test. The data set is classed as toxicity. The note with it: salmonella enterica subsp. enterica serovar typhimurium. In outline:
(§4)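 Semi-quantitative spot test with S. typhimurium TA97a, TA98, TA100 and TA102, with and without S9 mix.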

Data set [12] in a line: Mutagenicity in Salmonella typhimurium TA98 by Ames test. Format: toxicity. To be noted: salmonella enterica subsp. enterica serovar typhimurium. In outline: as §4
Data set [13] is described as follows: Mutagenicity in Salmonella typhimurium TA100 by Ames test. Format: toxicity. To be noted: salmonella enterica subsp. enterica serovar typhimurium. In outline:
as §4

The nature of data set [14]: Mutagenicity in Salmonella typhimurium TA102 by Ames test. The data set is classed as toxicity. The note with it: salmonella enterica subsp. enterica serovar typhimurium. In outline:
as §4

The nature of data set [15]: Oral bioavailability in Wistar rat at 1 to 9 mg/kg. The data set is classed as ADME, organism-based. The note with it: in vivo, dose 1-9 mg/kg. In outline: (§5)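 Oral doses of 1, 3 and 9 mg/kg alongside iv and ip dosing, in 0.9 % saline, n = 3 per dose. Terminal plasma under isoflurane at six time points, UHPLC–MS/MS quantification. Bioavailability from non-compartmental AUCs, with the methods giving F = (AUCpo/AUCip) × (Doseip/Dosepo).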

The nature of data set [16]: Oral bioavailability in C57BL6 mouse at 1 to 9 mg/kg. The data set is classed as ADME, organism-based. The note with it: in vivo, dose 1-9 mg/kg. In outline: as §5
Data set [17] in a line: AUC in Wistar rat at 3 mg/kg, ip. To be noted: in vivo. The data set is classed as ADME, organism-based. In outline:
(§6)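 Single ip dose in 0.9 % saline (10 mL/kg mouse, 2 mL/kg rat), n = 3 per dose. CSF from cisterna magna and cardiac-puncture blood taken under isoflurane at six time points. Protein precipitation, then UHPLC–MS/MS (LLOQ 1 ng/mL). AUC0–∞ by linear trapezoidal non-compartmental analysis.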

A short description of data set [18]: AUC in C57BL6 mouse at 3 mg/kg, ip. Format: ADME, organism-based. The note with it: in vivo. In outline: as §6

T2 sequence (P08183 whole entry): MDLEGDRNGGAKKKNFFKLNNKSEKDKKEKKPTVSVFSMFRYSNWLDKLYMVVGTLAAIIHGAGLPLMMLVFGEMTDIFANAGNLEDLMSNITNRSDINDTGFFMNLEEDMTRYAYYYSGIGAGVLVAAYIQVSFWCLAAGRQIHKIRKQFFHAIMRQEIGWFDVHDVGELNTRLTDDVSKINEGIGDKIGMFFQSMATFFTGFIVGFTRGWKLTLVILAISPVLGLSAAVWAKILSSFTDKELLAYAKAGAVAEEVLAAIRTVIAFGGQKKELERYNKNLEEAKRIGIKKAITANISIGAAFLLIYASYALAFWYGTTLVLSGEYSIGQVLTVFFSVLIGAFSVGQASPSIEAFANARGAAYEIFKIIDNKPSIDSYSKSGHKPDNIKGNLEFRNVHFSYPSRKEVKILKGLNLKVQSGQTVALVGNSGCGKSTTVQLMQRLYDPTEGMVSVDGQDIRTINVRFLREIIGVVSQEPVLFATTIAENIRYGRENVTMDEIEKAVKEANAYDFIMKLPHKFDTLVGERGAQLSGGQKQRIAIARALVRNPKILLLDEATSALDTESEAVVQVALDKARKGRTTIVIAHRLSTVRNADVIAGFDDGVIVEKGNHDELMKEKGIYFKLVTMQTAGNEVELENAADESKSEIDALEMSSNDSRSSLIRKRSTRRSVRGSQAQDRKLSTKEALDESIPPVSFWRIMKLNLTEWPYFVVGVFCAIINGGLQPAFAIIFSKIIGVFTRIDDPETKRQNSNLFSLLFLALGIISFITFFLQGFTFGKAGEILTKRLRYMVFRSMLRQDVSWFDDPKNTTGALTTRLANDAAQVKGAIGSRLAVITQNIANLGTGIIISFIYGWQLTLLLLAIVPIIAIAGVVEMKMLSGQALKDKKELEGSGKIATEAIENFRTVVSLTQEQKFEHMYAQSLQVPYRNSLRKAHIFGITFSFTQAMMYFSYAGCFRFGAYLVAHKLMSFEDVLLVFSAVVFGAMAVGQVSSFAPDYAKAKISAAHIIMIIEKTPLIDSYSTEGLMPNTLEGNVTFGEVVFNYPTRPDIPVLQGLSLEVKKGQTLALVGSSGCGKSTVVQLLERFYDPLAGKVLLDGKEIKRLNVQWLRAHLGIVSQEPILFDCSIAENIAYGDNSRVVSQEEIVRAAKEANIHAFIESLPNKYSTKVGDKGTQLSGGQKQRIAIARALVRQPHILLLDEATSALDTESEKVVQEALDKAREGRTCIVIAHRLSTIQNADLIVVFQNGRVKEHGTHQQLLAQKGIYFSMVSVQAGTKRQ
T1 sequence (Q13639 whole entry): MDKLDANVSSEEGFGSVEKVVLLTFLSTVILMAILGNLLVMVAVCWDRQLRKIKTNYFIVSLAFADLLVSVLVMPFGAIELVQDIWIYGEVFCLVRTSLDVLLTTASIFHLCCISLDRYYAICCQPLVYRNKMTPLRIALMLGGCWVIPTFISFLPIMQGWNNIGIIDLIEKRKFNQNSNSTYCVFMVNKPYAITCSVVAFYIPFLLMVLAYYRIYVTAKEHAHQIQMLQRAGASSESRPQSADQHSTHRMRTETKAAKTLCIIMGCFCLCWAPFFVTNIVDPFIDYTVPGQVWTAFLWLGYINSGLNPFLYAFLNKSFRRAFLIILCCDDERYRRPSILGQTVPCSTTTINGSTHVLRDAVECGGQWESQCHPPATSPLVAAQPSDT
Sequence of Cholinesterase (P81908 whole entry): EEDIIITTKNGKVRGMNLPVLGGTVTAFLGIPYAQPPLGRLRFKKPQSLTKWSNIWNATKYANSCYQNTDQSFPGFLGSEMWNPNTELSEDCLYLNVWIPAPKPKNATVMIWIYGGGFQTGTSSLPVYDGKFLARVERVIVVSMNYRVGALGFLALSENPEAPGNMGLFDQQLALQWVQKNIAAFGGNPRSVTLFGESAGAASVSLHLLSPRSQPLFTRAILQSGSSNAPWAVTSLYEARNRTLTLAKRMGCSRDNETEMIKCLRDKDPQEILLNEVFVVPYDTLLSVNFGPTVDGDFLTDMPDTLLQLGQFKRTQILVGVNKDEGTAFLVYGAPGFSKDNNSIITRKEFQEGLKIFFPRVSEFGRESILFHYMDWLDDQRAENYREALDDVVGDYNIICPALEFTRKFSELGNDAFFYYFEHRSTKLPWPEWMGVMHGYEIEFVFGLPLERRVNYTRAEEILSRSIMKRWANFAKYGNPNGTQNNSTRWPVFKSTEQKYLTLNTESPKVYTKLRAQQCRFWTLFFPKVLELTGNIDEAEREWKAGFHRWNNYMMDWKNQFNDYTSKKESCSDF

Regarding `COc1cc(N)c(F)cc1C(=O)CCC1CCN(CC2CCCCC2)CC1`, in data set [1], the Ki worked out at 9.6 nM. The compound further showed an IC50 in data set [2] of 6200 nM. In data set [3], the EC50 stood at 1.3 nM. Besides, the solubility thermodynamic was 2 µM (≈ 0.753 µg/mL) in [4], 104 µM (≈ 39.2 µg/mL) in [5] and 444 µM (≈ 167 µg/mL) in [6]. The inhibition at 24 h, 10 µM in [7] is 111%. For the same compound, in data set [8], the inhibition at 24 h, 1 µM came out at 125%. Besides, in data set [9], the inhibition at 72 h, 10 µM was 0%. The inhibition at 72 h, 1 µM in [10] is 0%. The Activity entry in data set [11], in [12], in data set [13] and in data set [14] was “Non-toxic” throughout. Besides, the values for the bioavailability in [15] and in [16] were 3.6% and 12.4%, respectively. Besides, the AUC in data set [17] turned out to be 9.26 ng·h/mL; in data set [18], 7.66 ng·h/mL.

For orientation: Ki means the equilibrium dissociation constant of an inhibitor or competing ligand from its target. For orientation: IC50 means the concentration at which inhibition is half-maximal. The EC50 is the concentration giving half of the maximal effect. As usually defined, the bioavailability is the share of a dose that reaches the circulation, judged against a reference dose that is usually intravenous. What is called AUC is concentration integrated over time. A high value points to more exposure.
